Test results published in ChEMBL document CHEMBL1212805, “Evaluation of WLBU2 peptide and 3-O-octyl-sn-glycerol lipid as active ingredients for a topical microbicide formulation targeting Chlamydia trachomatis” (Antimicrob Agents Chemother, 2010).
The source made the active and inactive calls.

Columns and labels:
[1] = tested on: Chlamydia trachomatis; experiment: Antibacterial activity against Chlamydia trachomatis serovar L2 at => 3.13 uM after 5 mins relative to control; assay type: functional
[2] = tested on: Chlamydia trachomatis; experiment: Antibacterial activity against Chlamydia trachomatis serovar D at 60.0 - 3.75 uM after 120 mins by MCC assay in presence of human serum albumin relative to control; assay type: functional, organism-based
In short: (§1)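 C. trachomatis serovar EBs (5 × 10⁶ IFU/ml) diluted in 100% VFS (zinc-free for SFS), 100% SFS or 10% HSA, mixed 1:1 with five 4-fold SPG dilutions (final 60 μM/30 mM top; 50% VFS, 50% SFS, 5% HSA). After 5 or 120 min, diluted 1:40, inoculated onto McCoy monolayers. Inclusions stained with anti-LPS/FITC after 36–48 h. Inhibition versus no-drug control in the same fluid; MCC is complete inhibition.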

[3] = Cytotoxicity against mouse McCoy cells after 48 hrs at =<60 uM by MTT assay; assay type: cell-based
In short: (§2)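 Cytotoxicity was tested by running the MCC procedure without inoculum: compound diluted in half with SPG, then diluted 1:40 onto McCoy monolayers and incubated 48 h at 37°C. Read-out by Alamar Blue, MTT and LDH kits. SPG served as negative control and Triton X-100 as positive control. Nontoxic was defined as <10% toxicity in all methods.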

[4] = tested on: Chlamydia trachomatis; experiment: Antibacterial activity against Chlamydia trachomatis serovar D at 3.75 uM at pH 4 after 120 mins by MCC assay in presence of sucrose- phosphate-glutamate buffer; assay type: functional, organism-based
In short: (§3)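 Compounds and EBs were each diluted in SPG at pH 4, 5.5, 7 or 8 and mixed 1:1, so exposure pH was constant. Five 4-fold dilutions were used (top 60 μM peptide, 30 mM lipid). After 5 or 120 min, the mix was diluted 1:40 in pH 7.5 SPG and plated on McCoy cells. Inclusion counts were compared with a no-drug control at the same pH and time.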

[5] = tested on: Chlamydia trachomatis; experiment: Antibacterial activity against Chlamydia trachomatis serovar L2 at 15 uM at pH 7 after 120 mins by MCC assay in presence of sucrose-phosphate-glutamate buffer relative to control; assay type: functional, organism-based; in short: as §3
[6] = tested on: Chlamydia trachomatis; experiment: Antibacterial activity against Chlamydia trachomatis serovar D at 60.0 - 3.75 uM after 5 mins by MCC assay in presence of simulated seminal fluid relative to control; assay type: functional, organism-based; in short: as §1
[7] = tested on: Chlamydia trachomatis; experiment: Antibacterial activity against Chlamydia trachomatis serovar E at 60.0 -3.75 uM after 5 mins by MCC assay in presence of human serum albumin relative to control; assay type: functional, organism-based; in short: as §1
[8] = tested on: Chlamydia trachomatis; experiment: Antibacterial activity against Chlamydia trachomatis serovar D at 60.0 - 3.75 uM after 120 mins by MCC assay in presence of simulated seminal fluid relative to control; assay type: functional, organism-based; in short: as §1
[9] = tested on: Chlamydia trachomatis; experiment: Antibacterial activity against Chlamydia trachomatis serovar D at 15 uM at pH 7 after 120 mins by MCC assay in presence of sucrose-phosphate-glutamate buffer relative to contro; assay type: functional, organism-based; in short: as §3
[10] = tested on: Chlamydia trachomatis; experiment: Antibacterial activity against Chlamydia trachomatis serovar L2 at 50 uM after 5 mins relative to control; assay type: functional; settings: serovar L2, 5 min
In short: (§4)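 Serovar L2 EBs (5 × 10⁶ IFU/ml in SPG, pH 7.5) mixed 1:1 with ten 2-fold SPG dilutions (final 50 μM top peptide, 25 mM lipid), exposed 5 or 120 min, diluted 1:40, plated on McCoy cells; fixed with methanol after 36–48 h, anti-LPS/FITC stained. Triplicate wells, three fields each, three independent days; percent inhibition versus no-drug control ± SD.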

[11] = tested on: Chlamydia trachomatis; experiment: Antibacterial activity against Chlamydia trachomatis serovar L2 at 60.0 - 3.75 uM after 120 mins by MCC assay in presence of human serum albumin relative to control; assay type: functional, organism-based; in short: as §1
[12] = tested on: Chlamydia trachomatis; experiment: Antibacterial activity against Chlamydia trachomatis serovar E at 60.0 - 3.75 uM after 5 mins by MCC assay in presence of simulated seminal fluid relative to control; assay type: functional, organism-based; in short: as §1
[13] = tested on: Chlamydia trachomatis; experiment: Antibacterial activity against Chlamydia trachomatis serovar E at 60.0 - 3.75 uM after 120 mins by MCC assay in presence of simulated vaginal fluid relative to control; assay type: functional, organism-based; in short: as §1
[14] = tested on: Chlamydia trachomatis; experiment: Antibacterial activity against Chlamydia trachomatis serovar D at 3.75 uM at pH 7 after 120 mins by MCC assay in presence of sucrose-phosphate-glutamate buffer relative to contro; assay type: functional, organism-based; in short: as §3
[15] = tested on: Chlamydia trachomatis; experiment: Antibacterial activity against Chlamydia trachomatis serovar L2 at 3.75 uM at pH 4 after 120 mins by MCC assay in presence of sucrose-phosphate-glutamate buffer relative to control; assay type: functional, organism-based; in short: as §3
[16] = tested on: Chlamydia trachomatis; experiment: Antibacterial activity against Chlamydia trachomatis serovar L2 at 60.0 - 3.75 uM after 5 mins by MCC assay in presence of human serum albumin relative to control; assay type: functional, organism-based
In short: (§5)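 McCoy monolayers seeded 5 × 10⁴ cells/well the day before. Five 4-fold dilutions in SPG (from 120 μM, 60 μM final) mixed 1:1 with EBs (5 × 10⁶ IFU/ml) in VFS, SFS or HSA, giving final 50% VFS, 50% SFS or 5% HSA. After exposure, mix diluted 1:40 in SPG, then inoculated. Inhibition is relative to a no-drug control in the same fluid and exposure time.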

[17] = tested on: Chlamydia trachomatis; experiment: Antibacterial activity against Chlamydia trachomatis serovar E at 60.0 - 3.75 uM after 120 mins by MCC assay in presence of simulated seminal fluid relative to control; assay type: functional, organism-based; in short: as §1
[18] = tested on: Chlamydia trachomatis; experiment: Antibacterial activity against Chlamydia trachomatis serovar L2 at 3.75 uM at pH 7 after 120 mins by MCC assay in presence of sucrose-phosphate-glutamate buffer relative to control; assay type: functional, organism-based; in short: as §3
[19] = tested on: Chlamydia trachomatis; experiment: Antibacterial activity against Chlamydia trachomatis serovar D at 15 uM at pH 7 after 120 mins by MCC assay in presence of sucrose- phosphate-glutamate buffer; assay type: functional, organism-based; in short: as §3
[20] = tested on: Chlamydia trachomatis; experiment: Antibacterial activity against Chlamydia trachomatis serovar D at 15 uM at pH 4 after 120 mins by MCC assay in presence of sucrose- phosphate-glutamate buffer; assay type: functional, organism-based; in short: as §3
[21] = tested on: Chlamydia trachomatis; experiment: Antibacterial activity against Chlamydia trachomatis serovar D at 60.0 - 3.75 uM after 5 mins by MCC assay in presence of simulated vaginal fluid relative to control; assay type: functional, organism-based; in short: as §1
[22] = tested on: Chlamydia trachomatis; experiment: Antibacterial activity against Chlamydia trachomatis serovar L2 at => 3.13 uM after 120 mins relative to control; assay type: functional
[23] = tested on: Chlamydia trachomatis; experiment: Antibacterial activity against Chlamydia trachomatis serovar L2 at 50 uM after 120 mins relative to control; assay type: functional; settings: serovar L2, 2 h; in short: as §4
[24] = tested on: Chlamydia trachomatis; experiment: Antibacterial activity against Chlamydia trachomatis serovar E at 60.0 - 3.75 uM after 5 mins by MCC assay in presence of simulated vaginal fluid relative to control; assay type: functional, organism-based; in short: as §1
[25] = tested on: Chlamydia trachomatis; experiment: Antibacterial activity against Chlamydia trachomatis serovar L2 at 60.0 - 3.75 uM after 120 mins by MCC assay in presence of simulated vaginal fluid relative to control; assay type: functional, organism-based; in short: as §1
[26] = tested on: Chlamydia trachomatis; experiment: Antibacterial activity against Chlamydia trachomatis serovar L2 at 60.0 -3.75 uM after 120 mins by MCC assay in presence of simulated seminal fluid relative to control; assay type: functional, organism-based; in short: as §5
[27] = tested on: Chlamydia trachomatis; experiment: Antibacterial activity against Chlamydia trachomatis serovar L2 at 60.0 - 3.75 uM after 5 mins by MCC assay in presence of simulated vaginal fluid relative to control; assay type: functional, organism-based; in short: as §5
[28] = tested on: Chlamydia trachomatis; experiment: Antibacterial activity against Chlamydia trachomatis serovar E at 60.0 -3.75 uM after 120 mins by MCC assay in presence of human serum albumin relative to control; assay type: functional, organism-based; in short: as §1
[29] = tested on: Chlamydia trachomatis; experiment: Antibacterial activity against Chlamydia trachomatis serovar D at 60.0 - 3.75 uM after 120 mins by MCC assay in presence of simulated vaginal fluid relative to control; assay type: functional, organism-based; in short: as §1
[30] = Cytotoxicity against mouse McCoy cells after 48 hrs at =<60 uM by almar blue assay; assay type: cell-based; in short: as §2
[31] = tested on: Chlamydia trachomatis; experiment: Antibacterial activity against Chlamydia trachomatis serovar D at 60.0 - 3.75 uM after 5 mins by MCC assay in presence of human serum albumin relative to control; assay type: functional, organism-based; in short: as §1
[32] = tested on: Chlamydia trachomatis; experiment: Antibacterial activity against Chlamydia trachomatis serovar L2 at 60.0 -3.75 uM after 5 mins by MCC assay in presence of simulated seminal fluid relative to control; assay type: functional, organism-based; in short: as §5

## H-RRWVRRVRRWVRRVVRVVRRWVRR-OH
[1]
  Activity: >56%
[2]
  Activity: inactive
[3]
  Activity: Non-toxic
[4]
  Activity: inactive
[5]
  Activity: inactive
[6]
  Activity: inactive
[7]
  Activity: inactive
[8]
  Activity: inactive
[9]
  Activity: inactive
[10]
  inhibition at 50 µM: 89.3%
[11]
  Activity: inactive
[12]
  Activity: inactive
[13]
  Activity: inactive
[14]
  Activity: inactive
[15]
  Activity: inactive
[16]
  Activity: inactive
[17]
  Activity: inactive
[18]
  Activity: inactive
[19]
  Activity: inactive
[20]
  Activity: inactive
[21]
  Activity: inactive
[22]
  Activity: >97%
[23]
  inhibition at 50 µM: 99.9%
[24]
  Activity: inactive
[25]
  Activity: inactive
[26]
  Activity: inactive
[27]
  Activity: inactive
[28]
  Activity: inactive
[29]
  Activity: inactive
[30]
  Activity: Non-toxic
[31]
  Activity: inactive
[32]
  Activity: inactive
